Screening data (PubChem)
A selection: hits, their analogues and other compounds. The true share with any hit is near 2.4%.
b-catenin transl: modulators of beta-catenin nuclear translocation; HeLa beta-catenin nuclear translocation, immunofluorescence imaging; nuclear translocation activity, % at 5 µM; 190,000 compounds, 0.3% hits; AID 1665;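 active means nuclear translocation activity above 50% at 5 µM, with a well cell count of 50 or more; inconclusive means wells under 50 cells across six images, flagged as toxic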;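 further: per-cell ratio of nuclear to cytoplasmic median beta-catenin stain intensity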
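Technique: fluorescence imaging of beta-catenin antibody stain plus DAPI / Material: human HeLa cell line / Incubation: compound treatment 24 h, 37°C, 5% CO2 / Read-out basis: % activation of per-cell nuclear versus cytoplasmic median beta-catenin signal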
ROMK primary: modulates human ROMK potassium channel activity. P48048. Tet-inducible ROMK, thallium flux fluorescence; actives lie on both sides. B-score at 10 µM. 130,000 compounds, 2% hits. AID 1918;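 active means signal ratio slope over the read window, or its plate-corrected B-score, at least 3 SD from the plate mean, either direction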;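 further: B-score of the F/F0 ratio slope over 7 to 12 s after thallium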
Target sequence (P48048 whole entry, looked up): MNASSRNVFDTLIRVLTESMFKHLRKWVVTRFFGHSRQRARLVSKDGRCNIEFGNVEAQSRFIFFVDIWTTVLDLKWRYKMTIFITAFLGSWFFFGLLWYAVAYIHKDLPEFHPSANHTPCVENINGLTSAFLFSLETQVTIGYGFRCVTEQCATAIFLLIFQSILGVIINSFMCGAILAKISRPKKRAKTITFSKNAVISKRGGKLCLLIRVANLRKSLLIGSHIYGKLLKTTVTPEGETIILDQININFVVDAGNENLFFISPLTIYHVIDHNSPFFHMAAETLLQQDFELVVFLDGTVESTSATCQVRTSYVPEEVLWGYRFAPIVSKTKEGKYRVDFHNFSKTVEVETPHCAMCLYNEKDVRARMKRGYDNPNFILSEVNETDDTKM
Insulin prom inh: TRM-6 insulin promoter activity inhibition; AID 1273; 130,000 compounds, 0.9% hits; TRM-6 cells, insulin promoter-eGFP reporter, imaging; reporter expression induced with tamoxifen; inhibition, % at 2 µM;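 active means inhibition above the mean plus 3 SD, with well images judged a real hit on visual review, cut at about 60% in these data, passing the limit was not always enough; inconclusive means inhibition over the cutoff but images rejected on review; inactive means inhibition not above the cutoff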
MT stabilize HCS: microtubule stabilizers in HeLa cells; HeLa tubulin immunostaining HCS, 24 h; share of cells brighter than vehicle mean+2SD; % tubulin-high responders, % at 10 µM; 200,000 compounds, 0.83% hits; AID 2205;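 active means plate Z-score above 3 for both tubulin-high and condensed-nucleus cell shares, with cell loss under 80%, at 10 µM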;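 further: anti alpha tubulin signal scored within the nucleus-defined area of each cell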
HSV augment: HSV replication enhancement | HSV replication augmentation in cells, fold increase | maximum fold increase | 220,000 compounds, 0.005% hits | AID 1956; in the data active means maximum fold increase above about 1.5; inconclusive means no clear call, values can overlap the other calls; tested in PC3 cells
Hits are given with their value; . = inactive; ? = inconclusive; / = not tested or not shown.

SMILES	b-catenin transl	ROMK primary	Insulin prom inh	MT stabilize HCS	HSV augment
Cc1ccc(NC(=S)N(CCN2CCOCC2)Cc2cc3cc4c(cc3[nH]c2=O)OCO4)cc1	.	.	/	.	.
O=C(c1cccc(-c2ccc(O)cc2)c1)N1CCN(c2ccc(F)cc2)CC1	.	.	68	.	.
COc1ccc(CCc2nc(C)ccc2O)cc1	.	.	89	.	.
COc1cc(CC(=O)Nc2cccc(SC)c2)cc(OC)c1OC	.	.	75	.	.
CC1Cc2ccccc2N1C(=S)NC(=O)c1ccco1 (stereo unspecified)	.	.	/	.	.
CSc1c(C#N)sc(=S)n1-c1ccc(C)cc1	.	.	/	.	.
COc1nc(-c2cccs2)cc(-c2ccc(C)cc2)c1C#N	.	.	/	42	.
CC(C)/C=C1\CC/C(=C\c2cccnc2)C1=O	.	.	.	.	.
O=C(Nc1ccc(Br)cn1)c1ccc2nccnc2c1	/	/	.	11.6	.
O=C(Nc1cc2cc([N+](=O)[O-])ccc2oc1=O)c1cccs1	.	.	.	.	.
Cc1cc(C)c2nc(Cl)c(CN(Cc3ccco3)C(=O)Nc3ccccc3C)cc2c1	.	/	.	21.4	.
O=C1CCCC(=O)C1=Cc1c[nH]c2ccccc12	.	-4.1	.	.	.
O=C(O)CC(NC(=O)Cc1ccc([N+](=O)[O-])cc1)c1ccc2c(c1)OCO2 (stereo unspecified)	.	.	/	.	.
CCc1nc(NCCN2CCOCC2)c2oc3ccccc3c2n1	.	.	85	.	.
COc1ccc(CC(=O)Nc2cccc(SC)c2)cc1	.	.	/	.	.
COc1ccc(NC(=O)N2CCCC(c3nc(-c4ccc(C(C)C)cc4)no3)C2)cc1 (stereo unspecified)	.	/	/	.	.
N#C/C(=N\Nc1cccc([N+](=O)[O-])c1)C(=O)c1ccc(Br)cc1	.	3.1	/	.	.
Cc1ccc(C)c(OCCCN2CCCC2)c1	/	/	.	.	.
COc1ccccc1NC(=O)COC(=O)/C=C/c1ccc2c(c1)OCO2	.	.	/	.	.
CCCN1C(=O)/C(=C/c2c(NCCCOCC)nc3c(C)cccn3c2=O)SC1=S	.	.	.	.	?
COCC(C)n1c(SCC(=O)c2cc(C)n(C)c2C)nc2ccccc2c1=O (stereo unspecified)	.	.	/	.	.
Cc1cc(N2CCN(Cc3cn(C)nc3-c3ccccc3F)CC2)cc(C)n1	69	/	/	21	.
Cc1ccc(NC(=O)CSc2nnc(Cn3c(=O)sc4ccccc43)n2C)cc1Cl	.	/	/	.	/
Cc1ccc(S(=O)(=O)N(C)C)cc1[N+](=O)[O-]	.	.	/	/	.
CN(C)C(C)(C)C#CCCCCC#CC(C)(C)N(C)C	.	/	71	.	.
SMILES	b-catenin transl	ROMK primary	Insulin prom inh	MT stabilize HCS	HSV augment
COc1ccc(/C=C2\CCC/C(=C\C=N\N(C)C)C2=O)cc1	.	.	.	20.3	.
CCOC(=O)CSc1nnc(SCCN2C(=O)c3ccccc3C2=O)s1	.	/	.	.	/
O=[N+]([O-])c1ccc(N2CCN(S(=O)(=O)c3ccc4ccccc4c3)CC2)cc1NCC1CCCO1 (stereo unspecified)	.	.	.	.	.
O=C(CSc1ccccn1)C12CC3CC(CC(C3)C1)C2	.	/	.	.	.
COc1ccc(Cl)c(NCCC(=O)O)c1	.	.	.	.	.
COc1ccccc1N1CCN(c2ccc([N+](=O)[O-])cc2Cl)CC1	.	.	.	20.6	.
CCOc1ccc(/C=N/Nc2ccc(C(F)(F)F)cc2[N+](=O)[O-])cc1O	.	.	71	.	.
CN(C)C(=O)CN(c1ccc2c(c1)OCO2)S(C)(=O)=O	.	/	71.4	.	.
CCc1nnc(NC(=O)CSc2nnc(COc3cccc(C)c3)o2)s1	.	/	75	.	.
CCOc1cccc2cc(-c3cn4cc(C)ccc4n3)c(=O)oc12	.	/	.	42	.
CCC1CCCCN1C(=O)COc1ccc(F)cc1 (stereo unspecified)	.	.	.	.	.
Cc1ccc(CNC(=O)C(=O)NCCC2=CCCCC2)cc1	.	.	.	.	.
CCOC(=O)c1sc2nc(-c3cccnc3)ccc2c1N	.	.	71	.	.
CCC(=O)NC(c1ccc(OC)cc1)c1c(O)ccc2ccccc12 (stereo unspecified)	.	.	/	18	.
